# Sampled rows, rich in hits. Any-hit rate of the full collection: about 2.2%.
# NR2E3 ag-1: human photoreceptor-specific nuclear receptor agonism. Q9Y5X4. CHO-S Gal4-NCOR/VP16-NR2E3 two-hybrid, luciferase. inhibition of corepressor binding, % at 3.98 µM. hit rate 0.35% among 360,000. AID 602229;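 active means inhibition above the mean of all tested compounds plus 3 SD, cut at about 70% in these data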;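 further: 0% = DMSO with NR2E3 transfected cells and 100% = cells lacking NR2E3 construct; higher means lower luciferase signal from less NR2E3 corepressor binding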
# Target sequence (Q9Y5X4 whole entry, looked up, the tested form may be a part): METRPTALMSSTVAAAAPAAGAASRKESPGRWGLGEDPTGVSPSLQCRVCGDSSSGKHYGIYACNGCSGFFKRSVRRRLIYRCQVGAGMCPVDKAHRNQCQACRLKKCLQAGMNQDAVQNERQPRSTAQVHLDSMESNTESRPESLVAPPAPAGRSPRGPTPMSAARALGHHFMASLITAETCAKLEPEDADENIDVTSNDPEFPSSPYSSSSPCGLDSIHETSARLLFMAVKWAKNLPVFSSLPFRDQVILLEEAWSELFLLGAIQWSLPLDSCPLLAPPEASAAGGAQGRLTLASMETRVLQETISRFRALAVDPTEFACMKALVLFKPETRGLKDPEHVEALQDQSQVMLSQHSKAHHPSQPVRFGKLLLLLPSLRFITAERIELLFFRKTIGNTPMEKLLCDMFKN
# GalR3 antagonist: human GalR3 antagonism. O60755. HEK293 GalR3-CNG cAMP membrane potential fluorescence; galR3 body fused to GalR1 C-terminus. inhibition, % at 3 µM. hit rate 0.44% among 360,000. AID 651719;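 active means inhibition above the screen-wide average plus 3 SD, cut at about 13% in these data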;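 further: forskolin and galanin both at EC90 stimulate the cells; cAMP rise reported by CNG channel membrane potential dye signal; 0% = forskolin plus galanin with DMSO and 100% = forskolin alone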
# Target sequence (O60755 1-299 limits assumed): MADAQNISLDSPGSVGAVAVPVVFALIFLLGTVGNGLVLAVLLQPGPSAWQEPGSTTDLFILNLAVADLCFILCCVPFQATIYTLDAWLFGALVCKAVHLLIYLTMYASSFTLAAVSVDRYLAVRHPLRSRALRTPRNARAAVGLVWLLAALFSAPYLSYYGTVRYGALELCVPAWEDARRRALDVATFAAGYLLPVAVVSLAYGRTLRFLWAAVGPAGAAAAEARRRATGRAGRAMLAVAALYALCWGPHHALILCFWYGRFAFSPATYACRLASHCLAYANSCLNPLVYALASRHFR
# HIV Env fusion: blocks HIV Env-driven cell-cell fusion; AID 651610; HeLa-JRFL Env/CEM21 cell fusion, luciferase; inhibition, % at 12.3 µM; hit rate 1.1% among 360,000;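 active means mean replicate inhibition score of at least 50 and every replicate individually at or above 50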;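 further: 0% = plate neutral controls and 100% = maraviroc near 300 nM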
# GAA850 FXN act: frataxin GAA850 promoter activation; HEK293 lucGAA850 FXN promoter luciferase reporter, 24 h; percent of 10 µM SAHA response; activation, % at 6 µM; hit rate 0.56% among 360,000;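 active means activation above the average of all compounds screened plus 3 SD, cutoff fixed separately per campaign, cut at about 7.5% in these data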;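 further: 0% = DMSO wells and 100% = 10 µM SAHA wells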
# V-ATPase pH: alters yeast V-ATPase proton transport; S. cerevisiae, pHLuorin cytosolic pH fluorescence; response, % at 10 µM; hit rate 0.37% among 350,000; AID 504577; in the data active means response mostly above about 7.3%, no sharp cut-off; inactive means mostly below about 5.4%; further: actives read high
# NR2E3 ag-2: NR2E3 (human) agonism; GST-NR2E3/biotin-RetCOR TR-FRET, 1536-well; Q9Y5X4; inhibition of corepressor binding, % at 4.78 µM; hit rate 0.12% among 320,000;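 active means percent inhibition above the cutoff of mean plus 3 SD of all tested compounds, set per screening campaign, cut at about 20% in these data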;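 further: 0% = DMSO wells and 100% = biotin wells as full block of FRET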
#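 Test system – NR2E3–RetCOR corepressor complex · Quantity – NR2E3 fusion 1.35 nM · Buffer or medium – Tris pH 7.5 · Incubation – Compound–protein incubation for 5 h at 4 °C · Technique – TR-FRET, Eu(K)-anti-GST donor, streptavidin-D2 acceptor, ex 340, em 617/671 nm · Evaluation – percent inhibition of 671/617 nm emission ratio versus biotin and DMSO controls · Plate – 1536-well format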
# * marks the source's active call; other numbers are inactive results; nt = no result shown; ! = not confirmed by another sample; [ ] = remark or other dose.
SMILES,NR2E3 ag-1,GalR3 antagonist,HIV Env fusion,GAA850 FXN act,V-ATPase pH,NR2E3 ag-2
CSC(=Nc1ccccc1)C(C#N)c1nc2ccccc2[nH]1 (stereo not drawn),-1,-3,-8,7,1,3
C[C@@H]1CN([C@@H](C)CO)C(=O)c2c(c3ccccc3n2C)-c2ccccc2CO[C@@H]1CN(C)C(=O)Nc1ccc(F)cc1,nt,nt,19[16.7 µM],nt,nt,nt
Cc1noc(C)c1S(=O)(=O)Nc1ccc2c(c1)C(=O)N([C@@H](C)CO)C[C@@H](C)[C@@H](CN(C)S(=O)(=O)c1cn(C)cn1)OCCCC[C@@H](C)O2,nt,nt,7[16.7 µM],nt,nt,nt
COc1cccc(S(=O)(=O)N[C@@H]2CC[C@@H](CC(=O)NCc3ccccc3)O[C@H]2CO)c1,nt,nt,-6[16.7 µM],nt,nt,nt
COCC(=O)Nc1ccc2c(c1)OC[C@H](C)N(Cc1cccc(F)c1)C[C@@H](C)[C@@H](OC)CN(C)C2=O,nt,nt,13[16.7 µM],nt,nt,nt
COc1ccc(N2CCN(C(=O)Cc3ccc(-n4c(=O)[nH]c5ccccc5c4=O)cc3)CC2)cc1,-21,-1,25,2,-4,-1
O=C(Nc1cccc(F)c1)N[C@@H]1CC[C@H](CCNS(=O)(=O)c2cccc(Cl)c2)O[C@@H]1CO,nt,nt,80*[16.7 µM],nt,nt,nt
Cc1cc(NC(=O)CCC(=O)N(C2CC2)C2(C(=O)NC3CCCC3)CCC(C)CC2)no1 (stereo not drawn),11,-4,100*,5,-2,-2
CN(C)CCCNC(=O)C[C@H]1CC[C@@H]2[C@H](COc3ccc(NC(=O)NC4CCCC4)cc3C(=O)N2C)O1,nt,nt,-26[16.7 µM],nt,nt,nt
CN(CCCC(=O)Nc1ccncc1)S(=O)(=O)c1ccc(Cl)cc1,34,-7,66*,-1,-2,-1
CN1[C@@H]2c3ccc(C4=CCCCC4)c(=O)n3C[C@H]1[C@H](CO)[C@H]2C(=O)NCc1cc(F)cc(F)c1,nt,nt,6[16.7 µM],nt,nt,nt
CC(C)NC(=O)N(C)C[C@@H]1Oc2cc(C#Cc3ccc(F)cc3)ccc2S(=O)(=O)N([C@@H](C)CO)C[C@@H]1C,nt,nt,13[16.7 µM],nt,nt,nt
CN(Cc1ccc(Cl)cc1Cl)C(=O)c1cccc(S(=O)(=O)N2CCN(c3ccccc3)CC2)c1,23,-4,90*,-2,1,4
COc1ccc(C(=O)Nc2cc(C(=O)c3ccccc3)c(C)oc2=O)cc1,-29,-3,-73,12*,3,1
COc1cc(/C=C2\SC(N)=NC2=O)cc(OC)c1,-27,-5,59*,-3,-1,nt
C#CCn1c(S(=O)(=O)Cc2ccccc2Cl)nc(-c2ccccc2)c1-c1ccccc1,9,-5,79*,-1,-1,-1
O=C1COc2ccc(-c3csc(=Nc4ccc(OC(F)F)cc4)n3CC3CCCO3)cc2N1 (stereo not drawn),11,-3,92*,1,-1,0
CC1=Nc2ccccc2/C1=C/c1nc(-c2ccc(C)s2)oc1O,-27,-7,5,1,-1,-3
CN(C(=O)c1ccc(Oc2ccc([N+](=O)[O-])cc2)cc1)C1CCCCC1,3,-10,59*,2,2,0
CO[C@@H]1CN(C)C(=O)c2ccc(NC(=O)c3nc4ccccc4s3)cc2OC[C@H](C)NC[C@@H]1C,nt,nt,-8[16.7 µM],nt,nt,nt
CNC[C@@H]1Oc2cc(C#Cc3ccncc3)ccc2S(=O)(=O)N([C@H](C)CO)C[C@@H]1C,nt,nt,-10[16.7 µM],nt,nt,nt
CN(CC(=O)NC(=O)Nc1ccccc1F)Cc1ccccc1F,-56,-7,66*,1,1,nt
O=C(c1ccccc1)c1ccc(OCC(O)CN2CCN(S(=O)(=O)N3CCCCC3)CC2)cc1 (stereo not drawn),2,-8,60*,-3,-1,-2
COc1ccc(NC(=O)NCc2ccncc2)cc1,-22,-5,nt,-1,6,-2
C[C@@H](C(=O)NCc1ccc(S(C)(=O)=O)cc1)[C@H]1C[C@]1(C)[C@H](NC(=O)OCc1ccccc1)c1ccccc1,nt,-5,55*,nt,nt,2
SMILES,NR2E3 ag-1,GalR3 antagonist,HIV Env fusion,GAA850 FXN act,V-ATPase pH,NR2E3 ag-2
O=C(CCNS(=O)(=O)c1cccc2nsnc12)Nc1ccc2c(c1)OCCO2,-8,-6,-17,-3,3,4
CCOC(=O)Cn1c(S(=O)(=O)Cc2ccccc2Cl)nc(-c2ccccc2)c1-c1ccccc1,-15,nt,nt,-9,-3,3
Cc1cc2ccccn2c1C(=O)c1ccc([N+](=O)[O-])o1,30,0,-14,-6,11*,-3
CC(C)(C)c1ccc(-c2cc(NC(=O)Cc3c[nH]c4ccccc34)ccc2Nc2cccnc2)cc1,nt,-1,74*,nt,nt,nt
CN1CCN(C(=O)C[C@@H]2C=C[C@H](NS(=O)(=O)c3cccc(F)c3)[C@H](CO)O2)CC1,nt,nt,7[16.7 µM],nt,nt,nt
Nc1ccccc1Nc1cc(-c2ccccc2)nn1-c1ccccc1,-8,2,-2,1,4,8
Cc1ccc2cc3cc(C(=O)NCCN4CCOCC4)oc3nc2c1,23,5,59*,0,1,3
Cc1cc(C)n(Cc2ccc(NC(=O)c3ccc(COc4ccccc4Br)cc3)cc2)n1,9,5,79*,-6,-4,0
CCCCn1nnnc1C(c1cc2ccccc2o1)N1CCN(c2c(C)cccc2C)CC1 (stereo not drawn),-18,-6,18,nt,nt,nt
C=C1CCN([C@@H](CC(C)C)C(=O)NCc2ccccc2)S(=O)(=O)c2ccccc21,-37,-2,23,1,2,2
Cc1ccccc1CN(c1ccc(C(=O)Nc2ccccc2C(=O)NCc2ccco2)cc1)S(C)(=O)=O,-7,-7,61*,-5,-1,-1
FC(F)(F)c1cccc(NC(=S)NCc2ccc(Cl)cc2)c1,6,-4,64*,0,-1,3
O=C(C[C@@H]1C[C@H]2c3cc(NC(=O)Nc4ccccc4)ccc3O[C@H]2[C@H](CO)O1)NCc1cccnc1,nt,nt,63*[16.7 µM],nt,nt,nt
O=S(=O)(c1ccc2c(c1)C(=NO)c1cc(S(=O)(=O)N3CCCCC3)ccc1-2)N1CCCCC1,-4,-3,126*,2,-2,2
COc1ccc(NC(=O)Nc2ccc3c(c2)CC(=O)N([C@H](C)CO)C[C@H](C)[C@H](CN(C)C(=O)NC(C)C)O3)cc1,nt,nt,-1[16.7 µM],nt,nt,nt
COc1cccc(NC(=O)N(C)C[C@H]2OCc3ccccc3-c3c(n(C)c4ccccc34)C(=O)N([C@@H](C)CO)C[C@@H]2C)c1,nt,nt,55*[16.7 µM],nt,nt,nt
C[C@H](CO)N1C[C@H](C)[C@H](CN(C)S(=O)(=O)c2cccc(F)c2)OCc2ccccc2-c2c(n(C)c3ccccc23)C1=O,-19,-6,98*!,0,1,nt
O=C(C[C@H]1CC[C@@H](NC(=O)C2CC2)[C@H](CO)O1)NCc1ccncc1,nt,nt,-12[16.7 µM],nt,nt,nt
